Results collected from several papers.
Compare with care: the assays were run in different laboratories.
Observed: cell growth or viability

| Structure (SMILES) | cell line | method | time | endpoint | value |
| --- | --- | --- | --- | --- | --- |
| CCCCC/C=C\C/C=C\C/C=C\C/C=C\CCCC(=O)NCCO | ReNcell VM | imaging | 24 h | IC50 | ~11400 nM |
| CC(C)C[C@H](NC(=O)OCc1ccccc1)C(=O)N[C@@H](Cc1ccccc1)C(=O)N[C@@H](CC(C)C)C(=O)C(=O)Nc1ccccc1 | RPMI-8226 | MTS | 72 h | IC50 | 843 nM |
| COc1cc2c3c(n(CCCNCCO)c(=O)c2cc1OC)-c1cc2c(cc1C3=O)OCO2 | OVCAR-3 | – | – | GI50 | 500 nM |
| Cc1cc(N(CCOS(C)(=O)=O)CCOS(C)(=O)=O)ccc1C=O | ACHN | – | – | IC50 | 0.263 µg/mL |
| O=C(O)CCCc1ccc(N(CCCl)CCCl)cc1 | OVCAR-3 | CCK-8 | 48 h | IC50 | 29400 nM |
| C[C@H]1CN(c2ccncc2NC(=O)c2ccc(F)c(-c3c(F)cccc3F)n2)C[C@@H](N)[C@@H]1O | RPMI-8226 | thymidine uptake | – | GI50 | 156 nM |
| CCOP(=S)(OCC)Oc1nc(Cl)c(Cl)cc1Cl | ReNcell VM | imaging | 24 h | IC50 | ~11600 nM |
| CC(C)C[C@H](NC(=O)OCc1ccccc1)C(=O)N[C@@H](CC(C)C)C(=O)N[C@@H](CC(C)C)C(=O)C(=O)Nc1cccc2ncccc12 | RPMI-8226 | MTS | 72 h | IC50 | 134 nM |
